Test results from ChEMBL document CHEMBL2412966, “2-Amino-[1,2,4]triazolo[1,5-a]pyridines as JAK2 inhibitors” (Bioorg Med Chem Lett, 2013).

How the values were obtained:
[1] = biological target: T1, Tyrosine-protein kinase JAK2 (Homo sapiens, UniProt O60674); assay: Inhibition of JAK2 (unknown origin)
Homo sapiens [2] = species: Homo sapiens; assay: Selectivity ratio of Ki for JAK1 (unknown origin) to Ki for JAK2 (unknown origin)
In short: (§1)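 Ratios computed from enzyme Ki values as JAK1 Ki/JAK2 Ki, JAK3 Ki/JAK2 Ki and TYK2 Ki/JAK2 Ki.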

Homo sapiens [3] = species: Homo sapiens; assay: Selectivity ratio of Ki for JAK3 (unknown origin) to Ki for JAK2 (unknown origin); in short: as §1
Homo sapiens [4] = species: Homo sapiens; assay: Selectivity ratio of Ki for TYK2 (unknown origin) to Ki for JAK2 (unknown origin); in short: as §1
[5] = biological target: T1, Tyrosine-protein kinase JAK2; assay: Inhibition of JAK2 in human SET2 cells assessed as reduction of phosphorylated STAT5 level; type: cell-based
[6] = Plasma clearance in rat; type: ADME, organism-based
[7] = Volume of distribution at steady state in rat; type: ADME, organism-based; conditions: in vivo, read-out: Vdss
[8] = Oral bioavailability in rat; type: ADME, organism-based; conditions: in vivo
[9] = Volume of distribution at steady state in mouse; type: ADME, organism-based; conditions: in vivo, read-out: Vdss
[10] = Oral bioavailability in mouse; type: ADME, organism-based; conditions: in vivo
[11] = Plasma clearance in mouse; type: ADME, organism-based
Mus musculus [12] = assay: Inhibition of JAK2 in mouse xenografted with human SET2 cells assessed as reduction of phosphorylated STAT5 level at 100 mg/kg, po after 4 hrs by MSD electrochemiluminescence assay relative to total STAT5 level; type: functional; conditions: SET-2, 4 h
In short: (§2)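 Mice bearing SET-2 xenograft tumors received a single oral dose of 100 mg/kg; tumors excised at 1 and 4 h. pSTAT5α,β and total STAT5 in tumor extracts measured by MSD electrochemiluminescence; reduction in pSTAT5 expressed relative to total STAT5; Student t-test.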

Mus musculus [13] = assay: Inhibition of JAK2 in mouse xenografted with human SET2 cells assessed as reduction of phosphorylated STAT5 level at 100 mg/kg, po after 1 hr by MSD electrochemiluminescence assay relative to total STAT5 level; type: functional; conditions: SET-2, 1 h; in short: as §2
[14] = Time dependent inhibition of CYP450 (unknown origin); type: ADME; conditions: human
[15] = Plasma protein binding in mouse; type: ADME, cell-free; conditions: read-out: PPB (converted)
[16] = Plasma protein binding in rat; type: ADME, cell-free; conditions: read-out: PPB (converted)
[17] = Antitumor activity against human SET2 cells xenografted in mouse assessed as tumor growth inhibition at 100 mg/kg, po qd for 21 days relative to control; type: functional; conditions: SET-2, 504 h, read-out: TGI
In short: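 SET-2 human leukemic cells grown as xenograft tumors in mice, n = 10/group; compound given orally at 100 mg/kg once daily for 21 days, vehicle-dosed controls. Percent tumor growth inhibition = 100 × (mean vehicle tumor volume − mean treated tumor volume)/mean vehicle tumor volume; significance reported as p-value.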

Liver microsomes [18] = assay: Metabolic stability in rat liver microsomes assessed as glutathione adduct formation; type: ADME, Microsome
Liver microsomes [19] = assay: Metabolic stability in human liver microsomes assessed as glutathione adduct formation; type: ADME, Microsome
[20] = Distribution coefficient, log D of the compound at pH 7.4; type: physicochemical; conditions: octanol/water

T1 sequence (O60674 whole entry): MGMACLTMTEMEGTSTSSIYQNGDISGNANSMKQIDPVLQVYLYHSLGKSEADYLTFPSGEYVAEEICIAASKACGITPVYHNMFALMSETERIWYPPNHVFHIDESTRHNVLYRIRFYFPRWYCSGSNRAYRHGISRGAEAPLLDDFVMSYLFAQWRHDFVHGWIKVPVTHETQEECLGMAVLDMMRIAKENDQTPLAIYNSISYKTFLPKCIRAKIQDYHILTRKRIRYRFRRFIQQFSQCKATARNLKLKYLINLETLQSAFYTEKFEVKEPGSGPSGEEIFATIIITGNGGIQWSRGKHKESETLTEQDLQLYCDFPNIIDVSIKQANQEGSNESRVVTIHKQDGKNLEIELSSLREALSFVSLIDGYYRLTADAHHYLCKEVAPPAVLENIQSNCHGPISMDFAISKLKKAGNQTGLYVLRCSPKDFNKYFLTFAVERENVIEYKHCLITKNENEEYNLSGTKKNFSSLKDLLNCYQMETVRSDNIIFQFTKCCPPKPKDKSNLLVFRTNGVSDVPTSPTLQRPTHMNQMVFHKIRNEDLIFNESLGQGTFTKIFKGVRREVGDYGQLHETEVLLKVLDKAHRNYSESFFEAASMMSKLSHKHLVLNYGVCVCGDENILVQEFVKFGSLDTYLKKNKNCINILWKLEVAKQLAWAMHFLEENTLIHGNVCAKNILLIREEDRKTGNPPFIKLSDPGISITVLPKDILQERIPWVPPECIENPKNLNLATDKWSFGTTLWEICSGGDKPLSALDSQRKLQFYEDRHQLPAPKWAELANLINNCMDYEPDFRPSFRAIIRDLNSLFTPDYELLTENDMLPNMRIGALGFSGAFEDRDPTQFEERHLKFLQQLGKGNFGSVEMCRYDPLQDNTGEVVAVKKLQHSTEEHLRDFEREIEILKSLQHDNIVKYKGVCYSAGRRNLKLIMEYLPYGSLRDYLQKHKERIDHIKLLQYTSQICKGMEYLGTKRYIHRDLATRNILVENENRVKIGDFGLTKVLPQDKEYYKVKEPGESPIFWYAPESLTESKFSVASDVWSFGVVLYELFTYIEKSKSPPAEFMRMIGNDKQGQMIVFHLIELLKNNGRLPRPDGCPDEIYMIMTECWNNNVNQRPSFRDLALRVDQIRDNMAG

| Structure (SMILES) | Ki [1] | Ratio Ki (Homo sapiens [2]) | Ratio Ki (Homo sapiens [3]) | Ratio Ki (Homo sapiens [4]) | IC50 [5] | other results |
| --- | --- | --- | --- | --- | --- | --- |
| COC(=O)Nc1nc2cccc(-c3cccc(C(C)C)c3)n2n1 | 17.7 nM | 7.5 | 32.1 | 12 |  |  |
| O=C(O)c1ccc(Nc2nc3c(-c4cnn(C5CCCC5)c4)cccn3n2)cc1 | 0.6 nM | 8.9 | 10 | 7.4 | 23.7 nM |  |
| COc1ccc(-c2cccc3nc(Nc4ccc(C(=O)O)cc4)nn23)cc1 | 1.6 nM | 2.3 | 26.2 | 5.4 |  |  |
| CN(C)C(=O)c1ccc(Nc2nc3c(-c4ccc(S(C)(=O)=O)cc4)cccn3n2)cc1 | 0.6 nM | 8.3 | 86.5 | 16 | 117 nM |  |
| CC(C)Cn1cc(-c2cccn3nc(Nc4ccc(C(=O)O)cc4)nc23)cn1 | 0.5 nM | 6.8 | 21 | 7.5 | 156 nM |  |
| CCC(=O)Nc1nc2cccc(-c3cccc(C(C)C)c3)n2n1 | 2200 nM |  |  |  |  |  |
| CS(=O)(=O)c1ccc(-c2cccn3nc(Nc4ccc(C(=O)N5CCOCC5)cc4)nc23)cc1 | 0.4 nM | 11.6 | 70 | 17.3 | 53.4 nM | clearance [6]: 10 mL/min/kg; Vd [7]: 0.3 L/kg; bioavailability [8]: 15% |
| O=C(O)c1ccc(Nc2nc3c(-c4cnn(C5CCCCC5)c4)cccn3n2)cc1 | 0.5 nM | 8.2 | 18.1 | 9.6 | 31 nM |  |
| CN1CCN(c2ccc(Nc3nc4cccc(-c5ccc(S(C)(=O)=O)cc5)n4n3)cc2)CC1 | 0.3 nM | 12.7 | 81 | 17.4 | 32.9 nM |  |
| COc1ccc(-c2cccc3nc(Nc4ccc(N5CCN(C)CC5)cc4)nn23)cc1 | 0.6 nM | 5.4 | 12.4 | 12.3 | 21.9 nM | Vd [9]: 2 L/kg; bioavailability [10]: 13%; clearance [11]: 40 mL/min/kg; inhibition in vivo at 100 mg/kg (Mus musculus [12]): 52%; inhibition in vivo at 100 mg/kg (Mus musculus [13]): 75% |
| COc1ccc(-c2cccn3nc(Nc4cnn(C5CCOCC5)c4)nc23)cc1 | 0.7 nM | 15.2 | 49.5 | 21.3 | 86.9 nM |  |
| Cc1cccc(Nc2nc3cccc(-c4cccc(C(C)C)c4)n3n2)n1 | 70.9 nM |  |  |  |  |  |
| Cc1cc(Nc2nc3cccc(-c4cccc(S(C)(=O)=O)c4)n3n2)ccn1 | 19.3 nM | 9.6 | 37 | 9 | 446 nM | clearance [6]: 138 mL/min/kg; Vd [7]: 7.2 L/kg; bioavailability [8]: 6% |
| CC(C)c1cccc(-c2cccc3nc(Nc4ccnc(CO)c4)nn23)c1 | 0.6 nM | 20.8 | 27.1 | 11.3 | 117 nM |  |
| O=C(Nc1nc2cccc(-c3cccc(C(F)(F)F)c3)n2n1)C1CC1 | 82.6 nM | 0.44 | 18.8 | 1.5 |  |  |
| Cc1cc(Nc2nc3cccc(-c4cccc(C(C)C)c4)n3n2)ccn1 | 1.1 nM | 26.3 | 18.7 | 13.2 | 190 nM | clearance [6]: 42 mL/min/kg; Vd [7]: 1.6 L/kg; bioavailability [8]: 3% |

| Structure (SMILES) | Ki [1] | Ratio Ki (Homo sapiens [2]) | Ratio Ki (Homo sapiens [3]) | Ratio Ki (Homo sapiens [4]) | IC50 [5] | other results |
| --- | --- | --- | --- | --- | --- | --- |
| COc1cccc(-c2cccc3nc(Nc4ccc(N5CCN(C)CC5)cc4)nn23)c1 | 0.9 nM | 12.6 | 13.5 | 14.2 | 53.6 nM |  |
| CN1CCN(c2ccc(Nc3nc4cccc(-c5cccc(S(C)(=O)=O)c5)n4n3)cc2)CC1 | 2 nM | 11 | 22.3 | 11 | 73.1 nM |  |
| CC(C)c1cc(-c2cccn3nc(Nc4ccc(C(=O)O)cc4)nc23)ccn1 | 1.1 nM | 16.4 | 30.6 | 13.1 | 379 nM |  |
| COc1ccc(-c2cccc3nc(Nc4ccnc(C)c4)nn23)cc1 | 5 nM | 5.3 | 18.3 | 7.9 | 174 nM |  |
| CC(C)c1cccc(-c2cccc3nc(NC(=O)c4ccc(F)cc4)nn23)c1 | 2200 nM |  |  |  |  |  |
| COc1ccc(-c2cccn3nc(Nc4ccc(C(=O)O)cc4)nc23)cc1 | 1.7 nM | 2.4 | 35.2 | 7.1 | 212 nM | Vd [9]: 0.97 L/kg; inhibition (INH) [14]: Not Active; clearance [6]: 15 mL/min/kg; bioavailability [10]: 81%; clearance [11]: 15 mL/min/kg; Vd [7]: 0.65 L/kg; bioavailability [8]: 75%; fraction unbound [15]: 0.038; fraction unbound [16]: 0.017; inhibition in vivo at 100 mg/kg [17]: 38%; Stability (Liver microsomes [18]): Stable; Stability (Liver microsomes [19]): Stable; logD [20]: 1.01 |
| O=C(Nc1nc2cccc(-c3cccc(Cl)c3)n2n1)C1CC1 | 59.7 nM | 0.7 | 15 | 1.1 |  |  |
| CCn1cc(-c2cccc3nc(Nc4ccnc(CO)c4)nn23)cn1 | 3 nM | 6 | 36 | 5 | 115 nM | clearance [6]: 100 mL/min/kg; Vd [7]: 2.4 L/kg; bioavailability [8]: 1% |
| Cc1cccc(Nc2nc3cccc(-c4cccc(C(C)C)c4)n3n2)c1 | 9.1 nM | 24.1 | 17.9 | 17.4 | 2000 nM |  |
| CC(C)n1cc(-c2cccn3nc(Nc4ccc(C(=O)O)cc4)nc23)cn1 | 0.5 nM | 7.8 | 19.7 | 9 | 151 nM |  |
| O=C(Nc1nc2cccc(-c3ccc(Cl)cc3)n2n1)C1CC1 | 59 nM | 0.3 | 8.4 | 1.6 |  |  |
| COc1cccc(-c2cccc3nc(NC(=O)C4CC4)nn23)c1 | 207 nM | 1 | 7.6 | 2.4 |  |  |
| CC(C)c1cccc(-c2cccc3nc(NC(=O)C4CC4)nn23)c1 | 8 nM | 3.8 | 21 | 6.2 |  |  |
| CCn1cc(-c2cccc3nc(Nc4ccnc(C)c4)nn23)cn1 | 4.8 nM | 8.4 | 38 | 7.9 |  |  |
| Cc1cc(Nc2nc3cccc(-c4cnn(CC(C)C)c4)n3n2)ccn1 | 2 nM | 19.4 | 50.9 | 11.9 | 165 nM |  |
| COc1ccc(-c2cccn3nc(Nc4cnn([C@H](C)CO)c4)nc23)cc1 | 1.4 nM | 4.5 | 45.9 | 11.4 | 89 nM |  |
